Data as given in ChEMBL document CHEMBL1155099, “Natural products in parallel synthesis: triazole libraries of nonactic acid” (2008).
Calls of active or inactive are those of the source.

What was measured:
Format in all cases: functional, organism-based
Saccharomyces cerevisiae = test: Antifungal activity against Saccharomyces cerevisiae at 1 mM by almar blue dye reduction assay
In short: (§1)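 Single-point primary screen at 1 mM using Alamar Blue dye reduction as the growth read-out.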

Candida albicans = test: Antifungal activity against Candida albicans at 1 mM by almar blue dye reduction assay; in short: as §1
Escherichia coli = test: Antibacterial activity against Escherichia coli at 1 mM by almar blue dye reduction assay; in short: as §1
Bacillus cereus = test: Antibacterial activity against Bacillus cereus at 1 mM by almar blue dye reduction assay; in short: as §1
Bacillus anthracis = test: Antibacterial activity against Bacillus anthracis at 1mM by almar blue dye reduction assay
Cryptococcus neoformans = test: Antifungal activity against Cryptococcus neoformans at 1 mM by almar blue dye reduction assay; in short: as §1
Staphylococcus aureus = test: Antibacterial activity against Staphylococcus aureus at 1 mM by almar blue dye reduction assay; in short: as §1
Bacillus subtilis = test: Antibacterial activity against Bacillus subtilis at 1 mM by almar blue dye reduction assay; in short: as §1
Pseudomonas aeruginosa = test: Antibacterial activity against Pseudomonas aeruginosa at 1 mM by almar blue dye reduction assay; in short: as §1

Measured: Activity

CC(C)NC(=O)[C@H](C)[C@H]1CC[C@@H](C[C@@H](C)n2cc(C#CCc3ccccc3)nn2)O1
inactive: all assays above

COc1cccc(OCC#Cc2cn([C@H](C)C[C@@H]3CC[C@H]([C@@H](C)C(=O)N4CCCC4)O3)nn2)c1OC
inactive: all assays above

CC(C)NC(=O)[C@H](C)[C@H]1CC[C@@H](C[C@@H](C)n2cc(C#Cc3ccc(C(F)(F)F)cc3)nn2)O1
inactive: all assays above

C[C@H](C[C@@H]1CC[C@H]([C@@H](C)C(=O)N(C)Cc2ccccc2)O1)n1cc(C#CCOc2cccc(-c3ccccc3)c2)nn1
inactive: all assays above

CCCCCC#Cc1cn([C@H](C)C[C@@H]2CC[C@H]([C@@H](C)C(=O)N3CCN(CC4CCCO4)CC3)O2)nn1 (stereo not given in full)
inactive: all assays above

COc1ccc(C#Cc2cn([C@H](C)C[C@@H]3CC[C@H]([C@@H](C)C(=O)N(C)Cc4ccccc4)O3)nn2)cc1
inactive: all assays above

C[C@H](C[C@@H]1CC[C@H]([C@@H](C)C(=O)N2CCCC2)O1)n1cc(C#Cc2ccccn2)nn1
inactive: all assays above

COCC#Cc1cn([C@H](C)C[C@@H]2CC[C@H]([C@@H](C)C(=O)NC(C)C)O2)nn1
inactive: all assays above

CCOC(=O)C#Cc1cn([C@H](C)CC2CCC([C@@H](C)C(=O)N(CC)CC)O2)nn1 (single isomer, unassigned)
inactive: all assays above

CCN(CC)C(=O)[C@H](C)[C@H]1CC[C@@H](C[C@@H](C)n2cc(C#CCOc3cccc(-c4ccccc4)c3)nn2)O1
inactive: all assays above
